Tests used:
RXF 393 = experiment: Cytotoxicity against human […] cells after 48 hrs by SRB assay; assay type: functional; settings: RXF 393, 48 h
NCI/ADR-RES = experiment: Cytotoxicity against human NCI/ADR-RES cells after 48 hrs by SRB assay; assay type: functional
IGROV-1 = experiment: Cytotoxicity against human IGROV1 cells after 48 hrs by SRB assay; assay type: functional; settings: IGROV-1, 48 h
SK-MEL-5 = experiment: Cytotoxicity against human SK-MEL-5 cells after 48 hrs by SRB assay; assay type: functional; settings: SK-MEL-5, 48 h
OVCAR-8 = experiment: Cytotoxicity against human OVCAR8 cells after 48 hrs by SRB assay; assay type: functional; settings: OVCAR-8, 48 h
MCF7 = experiment: Cytotoxicity against human MCF7 cells after 48 hrs by SRB assay; assay type: functional; settings: MCF7, 48 h
UACC-62 = experiment: Cytotoxicity against human UACC-62 cells after 48 hrs by SRB assay; assay type: functional; settings: UACC-62, 48 h
Method in brief: (§1)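 Tested in the NCI panel of 60 human tumour cell lines covering lung, colon, melanoma, renal, ovarian, breast and leukaemia. At least five concentrations were run in 10-fold dilutions starting from 10^-4 M. Exposure was continuous for 48 h. Growth or viability was estimated by sulforhodamine B protein staining, and GI50 values were reported.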

ACHN = experiment: Cytotoxicity against human ACHN cells after 48 hrs by SRB assay; assay type: functional
SF-268 = experiment: Cytotoxicity against human SF-268 cells after 48 hrs by SRB assay; assay type: functional; settings: SF-268, 48 h
[1] = Cytotoxicity against human Raji cells assessed as cell viability at 10 molar ratio; assay type: cell-based; settings: read-out: Activity
Method in brief: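 Raji cells were treated with 32 pmol TPA to induce EBV early antigen activation. The test agent was added at 10, 100, 500 or 1000 mol ratio relative to TPA, and Raji cell viability was measured alongside EA activation.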

OVCAR-5 = experiment: Cytotoxicity against human OVCAR5 cells after 48 hrs by SRB assay; assay type: functional; settings: OVCAR-5, 48 h
HOP-62 = experiment: Cytotoxicity against human HOP-62 cells after 48 hrs by SRB assay; assay type: functional; settings: HOP-62, 48 h
Malme-3M = experiment: Cytotoxicity against human MALME-3M cells after 48 hrs by SRB assay; assay type: functional
UO-31 = experiment: Cytotoxicity against human UO-31 cells after 48 hrs by SRB assay; assay type: functional; settings: UO-31, 48 h; method in brief: as §1
SW-620 = experiment: Cytotoxicity against human SW620 cells after 48 hrs by SRB assay; assay type: functional; settings: SW-620, 48 h
786-0 = experiment: Cytotoxicity against human 786-0 cells after 48 hrs by SRB assay; assay type: functional; settings: 786-0, 48 h
Raji [2] = experiment: Inhibition of TPA-induced EBV-early antigen activation in human Raji cells at 10 molar ratio relative to TPA; assay type: cell-based; design: scale not given: the % may be the effect or the level left; settings: human gammaherpesvirus 4
NCI-H226 = experiment: Cytotoxicity against human NCI-H226 cells after 48 hrs by SRB assay; assay type: functional; settings: NCI-H226, 48 h
TK-10 = experiment: Cytotoxicity against human TK-10 cells after 48 hrs by SRB assay; assay type: functional; settings: TK-10, 48 h; method in brief: as §1
SN12C = experiment: Cytotoxicity against human SN12C cells after 48 hrs by SRB assay; assay type: functional
MDA-MB-231 = experiment: Cytotoxicity against human MDA-MB-231 cells after 48 hrs by SRB assay; assay type: functional; settings: MDA-MB-231, 48 h
Raji [3] = experiment: Inhibition of TPA-induced EBV-early antigen activation in human Raji cells at 500 molar ratio relative to TPA; assay type: cell-based; design: scale not given: the % may be the effect or the level left; settings: human gammaherpesvirus 4
SK-MEL-2 = experiment: Cytotoxicity against human SK-MEL-2 cells after 48 hrs by SRB assay; assay type: functional; settings: SK-MEL-2, 48 h
KM12 = experiment: Cytotoxicity against human KM12 cells after 48 hrs by SRB assay; assay type: functional; settings: KM12, 48 h
OVCAR-3 = experiment: Cytotoxicity against human OVCAR-3 cells after 48 hrs by SRB assay; assay type: functional; settings: OVCAR-3, 48 h
PC-3 = experiment: Cytotoxicity against human PC-3 cells after 48 hrs by SRB assay; assay type: functional; settings: PC-3, 48 h
SF-295 = experiment: Cytotoxicity against human SF-295 cells after 48 hrs by SRB assay; assay type: functional; settings: SF-295, 48 h
HCC 2998 = experiment: Cytotoxicity against human HCC2998 cells after 48 hrs by SRB assay; assay type: functional; settings: HCC 2998, 48 h
UACC-257 = experiment: Cytotoxicity against human UACC-257 cells after 48 hrs by SRB assay; assay type: functional; settings: UACC-257, 48 h; method in brief: as §1
CCRF-CEM = experiment: Cytotoxicity against human CCRF-CEM cells after 48 hrs by SRB assay; assay type: functional

For `CCCCOC(=O)[C@H]1O[C@@H](O[C@H]2CC[C@]3(C)[C@H]4CC=C5[C@@H]6CC(C)(C)CC[C@]6(C(=O)O[C@@H]6O[C@H](CO)[C@@H](O)[C@H](O)[C@H]6O)CC[C@@]5(C)[C@]4(C)CC[C@H]3C2(C)C)[C@H](O)[C@@H](O)[C@@H]1O`, the GI50 (RXF 393) was 1650 nM, the GI50 (NCI/ADR-RES) was over 50000 nM and the GI50 (IGROV-1) was 1700 nM. It also gave a GI50 (SK-MEL-5) of 930 nM, a GI50 (OVCAR-8) of 4280 nM and a GI50 (MCF7) of 1600 nM. The GI50 (UACC-62) was 890 nM, the GI50 (ACHN) was 6290 nM and the GI50 (SF-268) was 2170 nM. It also gave a viability at 10 molar ratio [1] of over 80%, a GI50 (OVCAR-5) of 3070 nM and a GI50 (HOP-62) of 2220 nM. The GI50 (Malme-3M) was 1470 nM, the GI50 (UO-31) was 12700 nM and the GI50 (SW-620) was 1930 nM. The GI50 (786-0) was 1560 nM, the Activity (Raji [2]) was 100% and the GI50 (NCI-H226) was 1490 nM. It also gave a GI50 (TK-10) of 1850 nM, a GI50 (SN12C) of 1390 nM and a GI50 (MDA-MB-231) of 1150 nM. The Activity (Raji [3]) was 48.1%, the GI50 (SK-MEL-2) was 1850 nM and the GI50 (KM12) was 2080 nM. For the same molecule, the GI50 (OVCAR-3) was 3270 nM, the GI50 (PC-3) was 1260 nM and the GI50 (SF-295) was 2560 nM. For the same molecule, the GI50 (HCC 2998) was 890 nM, the GI50 (UACC-257) was 4180 nM and the GI50 (CCRF-CEM) was 23100 nM.
